Results reported in ChEMBL document CHEMBL5120933, “Direct-to-Biology Accelerates PROTAC Synthesis and the Evaluation of Linker Effects on Permeability and Degradation” (ACS Med Chem Lett, 2022).

How the values were obtained:
[1] = biological target: Bromodomain-containing protein 4 (Homo sapiens) (UniProt O60885); assay: Relative binding affinity to BRD4 (unknown origin)
HEK293 [2] = assay: Cytotoxicity against human HEK293 cells assessed as inhibition of cell viability incubated for 30 mins in presence of CRBN-tracer by nanoBRET assay; assay type: functional, cell-based
[3] = biological target: Protein cereblon/Bromodomain-containing protein 4 (Homo sapiens, UniProt O60885+Q96SW2); assay: PROTAC activity at […]/BRD4 in human HEK293T cells assessed as degradation of BRD4 incubated for 24 hrs by HiBiT assay; assay type: cell-based
Protein cereblon/Bromodomain-containing protein 4, sequence (Q96SW2 whole entry, looked up, other chains not shown): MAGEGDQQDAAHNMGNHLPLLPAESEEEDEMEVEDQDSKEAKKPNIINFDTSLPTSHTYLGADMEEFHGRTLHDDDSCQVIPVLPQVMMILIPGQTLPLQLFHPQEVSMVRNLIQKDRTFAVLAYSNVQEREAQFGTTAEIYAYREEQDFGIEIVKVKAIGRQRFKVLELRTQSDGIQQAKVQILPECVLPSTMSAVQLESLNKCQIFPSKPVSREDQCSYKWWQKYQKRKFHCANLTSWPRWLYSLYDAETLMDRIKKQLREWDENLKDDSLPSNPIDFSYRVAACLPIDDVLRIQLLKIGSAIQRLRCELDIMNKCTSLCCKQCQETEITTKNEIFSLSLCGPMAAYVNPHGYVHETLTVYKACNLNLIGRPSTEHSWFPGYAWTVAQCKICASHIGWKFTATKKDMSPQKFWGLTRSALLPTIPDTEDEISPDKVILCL

HEK293 [4] = assay: Cytotoxicity against permeabilized HEK293 cells assessed as inhibition of cell viability incubated for 30 mins in presence of CRBN-tracer by nanoBRET assay; assay type: functional, cell-based, Homo sapiens
Outline: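 Transfected HEK293 cells (NanoLuc-CRBN plus DDB1), thawed from frozen into phenol-red-free Opti-MEM (500,000 cells/mL). Wells held CRBN-tracer (7.5 nL) and 11-pt 3-fold titrations (50 uM top assay concentration); 18 uL cells added, then 2 uL 0.5 mg/mL digitonin, 30 min at room temperature. NanoBRET substrate 1:166, no extracellular inhibitor; BRET luminescence at 450-480 nm and 610-LP.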

HEK293 [5] = assay: Cytotoxicity against human HEK293 cells assessed as inhibition of cell viability at […] incubated for 30 mins by cell titer-glo assay relative to control; assay type: functional
HEK293 [6] = assay: Cytotoxicity against human HEK293 cells assessed as inhibition of cell viability incubated for 24 hrs by cell titer-glo assay; conditions: HEK293, 24 h
HEK293 [7] = assay: Cytotoxicity against human HEK293 cells assessed as inhibition of cell viability at 12 uM incubated for 30 mins by cell titer-glo assay relative to control; assay type: functional; conditions: HEK293, 0.5 h
HEK293 [8] = assay: Cytotoxicity against human HEK293 cells assessed as inhibition of cell viability at 10 uM incubated for 30 mins by cell titer-glo assay relative to control; assay type: functional; conditions: HEK293, 0.5 h
[9] = Homo sapiens, HEK293, 0.5 h, read-out: Emax

Compound	relative binding affinity (RBA) [1]	IC50 (HEK293 [2]; Homo sapiens, HEK293, 0.5 h)	DC50 [3]	IC50 (HEK293 [4]; Homo sapiens, HEK293, 0.5 h)	Emax (HEK293 [5]; [9])	EC50 (HEK293 [6])	further results
Cc1sc2c(c1C)C(c1ccc(Cl)cc1)=N[C@@H](CC(=O)N(C)CCOCCNC(=O)COc1cccc3c1C(=O)N(C1CCC(=O)NC1=O)C3=O)c1nnc(C)n1-2 (stereo not given in full)	9.6	1600 nM	7100 nM	–	–	–	–
Cc1ccc(C(=O)N(C)CCN2CCN(C(=O)C[C@@H]3N=C(c4ccc(Cl)cc4)c4c(sc(C)c4C)-n4c(C)nnc43)CC2)cc1N1CCC(=O)NC1=O	0.9	4500 nM	88 nM	–	–	–	–
Cc1sc2c(c1C)C(c1ccc(Cl)cc1)=N[C@@H](CC(=O)N1CCN(c3ncc(OC4CCN(C(=O)COc5cccc6c5C(=O)N(C5CCC(=O)NC5=O)C6=O)CC4)cn3)CC1)c1nnc(C)n1-2 (stereo not given in full)	2.3	70 nM	6 nM	–	–	–	–
O=C1CCC(=O)N1O	–	> 50000 nM	> 50000 nM	> 50000 nM	10.8%	> 50000 nM	–
Cc1ccc(C(=O)O)cc1N1CCC(=O)NC1=O	–	> 50000 nM	> 21700 nM	1940 nM	7.84%	> 50000 nM	–
Cc1ccc(C(=O)N(C)[C@H]2C[C@H](NC(=O)C[C@@H]3N=C(c4ccc(Cl)cc4)c4c(sc(C)c4C)-n4c(C)nnc43)C2)cc1N1CCC(=O)NC1=O	6.4	2100 nM	> 20000 nM	–	–	–	–
Cc1sc2c(c1C)C(c1ccc(Cl)cc1)=N[C@@H](CC(=O)ON1C(=O)CCC1=O)c1nnc(C)n1-2	–	> 50000 nM	> 50000 nM	> 50000 nM	5.26%	> 50000 nM	–
Cc1ccc(C(=O)ON2C(=O)CCC2=O)cc1N1CCC(=O)NC1=O	–	22200 nM	> 50000 nM	6040 nM	9.24%	> 50000 nM	–
Cc1sc2c(c1C)C(c1ccc(Cl)cc1)=N[C@@H](CC(=O)O)c1nnc(C)n1-2	–	> 50000 nM	> 50000 nM	> 50000 nM	–	> 50000 nM	Emax (HEK293 [5]; 0.5 h): 14.23%
O=C1CCC(N2C(=O)c3cccc(OCC(=O)ON4C(=O)CCC4=O)c3C2=O)C(=O)N1 (stereo not given)	–	7420 nM	> 50000 nM	1050 nM	11.9%	> 50000 nM	–
Cc1sc2c(c1C)C(c1ccc(Cl)cc1)=N[C@@H](CC(=O)N[C@H]1C[C@H](N(C)C(=O)COc3cccc4c3C(=O)N(C3CCC(=O)NC3=O)C4=O)C1)c1nnc(C)n1-2 (stereo not given in full)	25	89 nM	110 nM	–	–	–	–
Cc1sc2c(c1C)C(c1ccc(Cl)cc1)=N[C@@H](CC(=O)NCCCCNC(=O)COc1cccc3c1C(=O)N(C1CCC(=O)NC1=O)C3=O)c1nnc(C)n1-2 (stereo in doubt; form 2)	–	–	–	–	–	–	IC50 (HEK293 [4]; hek293): 56 nM; Emax at 12 µM (HEK293 [7]): 21.7%; IC50 (HEK293 [2]; hek293): 930 nM
Cc1ccc(C(=O)NCCOCCN(C)C(=O)C[C@@H]2N=C(c3ccc(Cl)cc3)c3c(sc(C)c3C)-n3c(C)nnc32)cc1N1CCC(=O)NC1=O	5	3200 nM	23 nM	–	–	–	–
Cc1ccc(C(=O)N2CCC(Oc3cnc(N4CCN(C(=O)C[C@@H]5N=C(c6ccc(Cl)cc6)c6c(sc(C)c6C)-n6c(C)nnc65)CC4)nc3)CC2)cc1N1CCC(=O)NC1=O	0.9	100 nM	20 nM	–	–	–	–
Cc1sc2c(c1C)C(c1ccc(Cl)cc1)=N[C@@H](CC(=O)N1CCN(CCN(C)C(=O)COc3cccc4c3C(=O)N(C3CCC(=O)NC3=O)C4=O)CC1)c1nnc(C)n1-2 (stereo not given in full)	25	71 nM	241 nM	–	–	–	–
Cc1sc2c(c1C)C(c1ccc(Cl)cc1)=N[C@@H](CC(=O)NCCCCNC(=O)COc1cccc3c1C(=O)N(C1CCC(=O)NC1=O)C3=O)c1nnc(C)n1-2 (stereo in doubt; form 1)	–	–	–	90 nM	–	–	Emax at 10 µM (HEK293 [8]): 25.2%; IC50 (HEK293 [2]; hek293): 2200 nM
O=C(O)COc1cccc2c1C(=O)N(C1CCC(=O)NC1=O)C2=O (stereo not given)	–	> 50000 nM	> 50000 nM	830 nM	7.58%	> 50000 nM	–
